High-throughput results: PubChem, several laboratories
ERa coact pot = enhancers of ERα–SRC-1 coactivator binding, primary screen, biochemical, TR-FRET, ERα LBD, low estradiol; TR-FRET ERalpha-LBD/SRC-Cy5 coactivator binding, 2 h; 100 = basal binding, no effect; coactivator binding (% of control), % at 25.6 µM; hit rate 1.3% among 86,000; AID 639, 2007; in the data active = activity above about 200%;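 note: binding measured in presence of low estradiol as agonist stimulus; 0% = peptide alone without receptor and 100% = receptor with peptide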
BAP1 inh = inhibitors of BAP1 deubiquitinase, primary screen, biochemical, Ub-AMC fluorescence, kinetic; calls only at 20 µM; recombinant BAP1, Ub-AMC hydrolysis fluorescence kinetic; active compounds read low; AID 436, 2006; Ubiquitin carboxyl-terminal hydrolase BAP1 (Homo sapiens), Q92560; hit rate 0.48% among 72,000;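 active = activity remaining at or below 50% of control, provided the compound also passes the data quality filters; inactive = the rest, including low values that fail the filters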;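 note: 100% = DMSO wells rate and 0% = substrate alone blank rate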
Target sequence (Q92560 whole entry, looked up): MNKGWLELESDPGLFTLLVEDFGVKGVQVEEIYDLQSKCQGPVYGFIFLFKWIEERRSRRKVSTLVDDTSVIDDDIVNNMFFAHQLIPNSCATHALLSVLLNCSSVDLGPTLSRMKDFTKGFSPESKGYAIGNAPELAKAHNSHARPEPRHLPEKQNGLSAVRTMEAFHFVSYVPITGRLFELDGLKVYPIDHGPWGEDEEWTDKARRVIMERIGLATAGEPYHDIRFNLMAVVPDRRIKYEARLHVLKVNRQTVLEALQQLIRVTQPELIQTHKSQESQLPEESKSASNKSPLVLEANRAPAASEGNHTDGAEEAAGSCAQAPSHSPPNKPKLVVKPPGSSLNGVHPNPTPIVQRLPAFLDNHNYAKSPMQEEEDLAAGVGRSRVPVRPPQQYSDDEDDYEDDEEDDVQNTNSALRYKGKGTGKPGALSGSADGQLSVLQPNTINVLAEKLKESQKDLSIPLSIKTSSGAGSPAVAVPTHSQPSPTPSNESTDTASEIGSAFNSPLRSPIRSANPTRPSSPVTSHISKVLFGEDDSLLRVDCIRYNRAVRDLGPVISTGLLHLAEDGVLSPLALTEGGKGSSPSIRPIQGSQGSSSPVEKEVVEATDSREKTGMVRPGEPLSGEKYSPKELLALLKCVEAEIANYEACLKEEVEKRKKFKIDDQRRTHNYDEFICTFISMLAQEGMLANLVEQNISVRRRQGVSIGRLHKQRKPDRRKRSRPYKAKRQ
RORA act = activators of orphan receptor RORA, primary screen, cell-based, luminescence. Nuclear receptor ROR-alpha (Homo sapiens), P35398. CHO-K1 Gal4-RORA LBD luciferase reporter; percent increase over mock-subtracted basal signal. activation, % at 10 µM. hit rate 1.5% among 65,000;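 active = activation above the mean of all tested compounds plus 3 SD, cut at about 49% in these data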;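 note: 0% = DMSO-treated RORA cells and 100% = added signal equal to DMSO minus mock-transfected cells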
ERa coact inh = ERα–SRC-1 coactivator interaction inhibitors, primary screen, biochemical, TR-FRET, ERα LBD, estradiol-bound. Estrogen receptor (Homo sapiens), P03372. TR-FRET ER-alpha LBD / SRC-1 peptide. inhibition, % at 25.6 µM. hit rate 1.7% among 86,000; in the data active = inhibition above about 50%;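 note: 0% = receptor plus peptide control and 100% = peptide only without receptor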
SF-1 act = activators of human SF-1, primary screen, cell-based, CHO-K1, Gal4-SF-1 LBD, luciferase luminescence. Steroidogenic factor 1 (Homo sapiens), Q13285. CHO-K1 Gal4-SF-1 LBD luciferase reporter; % increase over DMSO SF-1-specific signal. activation, % at 10 µM. hit rate 1.9% among 65,000;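 active = activation above the mean activation of all tested compounds plus 3 SD, cut at about 50% in these data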
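material = CHO-K1 cells with Gal4–hSF-1 LBD chimera plus Gal4-driven luciferase | compound = 10 µM single point, 1% DMSO | incubation = 20 h compound exposure at 37 °C after 1 h cell settling | measured by = SteadyLite luciferase luminescence | evaluation = percent activation relative to DMSO median and mock-transfected background | control set = DMSO negative control and −SF1 background wells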
ERb SRC1 inh = inhibitors of ERβ-SRC1 coactivator interaction, primary screen, biochemical, TR-FRET, ERβ LBD, SRC-1 peptide; TR-FRET ER-beta LBD / SRC1-Cy5 peptide binding; receptor agonist-loaded with 1 µM estradiol; hit rate 1.3% among 86,000; Estrogen receptor beta (Homo sapiens), Q92731; inhibition, % at 25.6 µM;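 active = compounds whose percent inhibition of the receptor-coactivator binding signal exceeds about 50% in the single-dose screen, limit read from the data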;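 note: 0% = receptor plus peptide wells without compound and 100% = peptide-only wells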
Numbers without * were called inactive; i = inactive; . = no result given; [ ] = remark or other dose. Hits are enriched below; roughly 5.1% of the tested compounds scored in any of these assays.

SMILES	ERa coact pot	BAP1 inh	RORA act	ERa coact inh	SF-1 act	ERb SRC1 inh
CCOC(=O)CSc1nc2ccccc2c(=O)n1Cc1ccco1	96	i	-4	-3	-3	15
COc1ccc(C(=O)OCCNC(=O)c2cccnc2)cc1OC	.	i	.	.	.	.
CCNC(=O)NC(=O)COc1ccccc1C#N	332*[fluorescence artefact?]	i	19	-25	54*	-24
COc1cc(C=Nc2ccc(S(=O)(=O)Nc3ccccn3)cc2)ccc1OCc1ccccc1	.	i	.	.	.	.
CCSc1nnc(NC(=O)c2cc3c(s2)CCCC3)s1	175	.	46	-18	52*	13
O=C(c1cc(S(=O)(=O)N2CCCCC2)ccc1F)N1CCCCC1	.	i	-2	.	2	.
N#CCSc1ncnc2sc3c(c12)CCC3	75	i	-24	42	-9	44
COCCOC(=O)C1=C(C)NC2=C(C(=O)CC(C)(C)C2)C1c1ccc(OC)c(OC)c1 (configuration not stated)	.	i	.	.	.	.
Cc1cc(C(=O)NCC(=O)O)c(C)o1	101	.	.	0	.	-2
COc1ccc(NC(=O)Cn2nnc(-c3ccccc3NC(=O)c3cccs3)n2)cc1	237*[fluorescence artefact?]	i	44	33	2	30
Cc1ccccc1OCC(=O)Nc1ccc(OC(C)C)cc1	.	i	.	.	.	.
COc1cccc(NC(=O)COc2ccccc2C(N)=O)c1	91	i	15	-3	62*	-15
CCOC(=O)Cn1cnc2c(cnn2-c2ccc(Cl)cc2)c1=O	.	i	12	.	24	.
COc1ccc2c(c1OC)C(=O)N1c3ccccc3COC21 (configuration not stated)	93	i	82*	-13	51*	-9
COc1cccc(C(=O)Nc2nc(-c3ccc(Cl)cc3)cs2)c1	.	i	.	.	.	.
CSc1ccc(/C=N/n2nnnc2N)cc1	106	.	51*	-6	25	-6
Cc1cc(C(=O)Nc2ccc3oc(-c4ccc(C(C)(C)C)cc4)nc3c2)ccc1[N+](=O)[O-]	.	i	.	.	.	.
Cc1cccc(Nc2ncc3c(n2)CC(c2ccco2)CC3=O)c1 (configuration not stated)	96	i	-15	2	-7	-3
COc1ccc(OC)c(NC2c3ncccc3C(=O)N2Cc2ccco2)c1 (configuration not stated)	53	i	-21	-4	1	13
CN1CCc2nc(SCC(=O)Nc3ccc(F)cc3)c(C#N)cc2C1	38	i	9	83*	7	49
Cc1nnc2sc(-c3ccc(NC(=O)c4ccc(-c5ccc(Cl)cc5Cl)o4)cc3)nn12	110	i	1	70*	10	49
CC(=O)c1cccc(NC(=O)CCC2CCCC2)c1	123	.	.	-1	.	-6
CC(C)CCN1C(=O)c2ccc(-c3nc4ccccc4c(=O)o3)cc2C1=O	114	.	.	2	.	-1
CCOC(=O)Cc1cc(=O)[nH]c(Nc2nc3ccccc3o2)n1	102	i	50*	-6	11	3
O=C1c2ccc(-c3nc4ccccc4o3)cc2C(=O)N1Cc1cccnc1	370*	i	3	-2	9	-15
O=C(CSc1nc2c([nH]c3ccccc32)c(=O)n1-c1ccccc1)N1CCOCC1	141	i	-11	3	11	-5
O=C(CSc1ncccn1)NCc1ccccc1Cl	.	i	31	.	68*	.
Nc1nc(-c2ccco2)cs1	79	i	4	-4	4	4
O=C(Nc1ccc2c(c1)CCC2)c1cnccn1	104	.	17	9	55*	3
COc1cccc(N(C(C)=O)c2nc(C)cc(C)c2C#N)c1	99	i	-18	5	-3	94*[fluorescence artefact?]
